ChEMBL document CHEMBL1145089, “Development of water-soluble prodrugs of the HIV-1 protease inhibitor KNI-727: importance of the conversion time for higher gastrointestinal absorption of prodrugs based on spontaneous chemical cleavage” (J Med Chem, 2003)

Key:
[1] = In vitro half life at pH 7.4 and 37 degrees C; type: ADME; conditions: buffer
Outline: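 Prodrug, added as 0.5 mM DMSO stock (10 μL into 1 mL), incubated in PBS pH 7.4 at 37 °C. Release of parent drug followed by RP-HPLC. t1/2 is the time to 50% release of parent drug. Means ± SEM of three experiments.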

[2] = C max was determined; type: ADME, organism-based; conditions: in vivo
Outline: (§1)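 Male Sprague–Dawley rats (240–300 g, n = 5 or 3), fasted overnight, given the agent intraduodenally via duodenal cannula at a dose equivalent to 10 mg/kg parent drug, in 50% PEG (8000) or saline, 1 mL/kg. Arterial blood taken at 5 min–8 h. Plasma was ethyl acetate extracted and the parent drug quantified by RP-HPLC (UV 202 nm). Cmax/Tmax from mean profiles; AUC0–8 by linear trapezoidal rule.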

[3] = Bioavailability; type: ADME, organism-based; conditions: eutheria, in vivo
Outline: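 Rat intraduodenal dosing (dose equivalent to 10 mg/kg parent drug, 50% PEG or saline, 1 mL/kg). Plasma parent drug measured by RP-HPLC over 8 h. Bioavailability is the ratio of mean AUC0–8 (×10) against intravenous parent drug at 1 mg/kg in ethanol cosolvent via femoral vein (n = 2).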

[4] = T max was determined; type: ADME; outline: as §1
[5] = Area under curve (AUC) was determined; type: ADME; design: concentration or dose not given beside the values; outline: as §1

SMILES | half-life [1] [min] | Cmax [2] [ng/mL] | bioavailability [3] [%] | Tmax [4] [min] | AUC [5] [ng·h/mL]
CCCNC(=O)CCC(=O)O[C@H](C(=O)N1CSC(C)(C)[C@H]1C(=O)NC(C)(C)C)[C@H](Cc1ccccc1)NC(=O)COc1c(C)cccc1C | 922 |  |  |  | 
Cc1cccc(C)c1OCC(=O)N[C@@H](Cc1ccccc1)[C@H](O)C(=O)N1CSC(C)(C)[C@H]1C(=O)NC(C)(C)C |  | 1230 | 15.8 | 5 | 3580
Cc1cccc(C)c1OCC(=O)N[C@@H](Cc1ccccc1)[C@H](OC(=O)CCCC(=O)NCCN)C(=O)N1CSC(C)(C)[C@H]1C(=O)NC(C)(C)C.Cl | 1240 | 460 | 9.4 | 60 | 2130
Cc1cccc(C)c1OCC(=O)N[C@@H](Cc1ccccc1)[C@H](OC(=O)CCC(=O)NCCN)C(=O)N1CSC(C)(C)[C@H]1C(=O)NC(C)(C)C.Cl | 12.7 | 650 | 17.5 | 240 | 3980
Cc1cccc(C)c1OCC(=O)N[C@@H](Cc1ccccc1)[C@H](OC(=O)CCC(=O)NCc1ccccn1)C(=O)N1CSC(C)(C)[C@H]1C(=O)NC(C)(C)C.Cl | 48.5 |  |  |  | 
Cc1cccc(C)c1OCC(=O)N[C@@H](Cc1ccccc1)[C@H](OC(=O)CCC(=O)NCCCN1CCOCC1)C(=O)N1CSC(C)(C)[C@H]1C(=O)NC(C)(C)C.Cl | 79.5 | 410 | 6.9 | 30 | 1570
Cc1cccc(C)c1OCC(=O)N[C@@H](Cc1ccccc1)[C@H](OC(=O)CCC(=O)NCCN1CCOCC1)C(=O)N1CSC(C)(C)[C@H]1C(=O)NC(C)(C)C.Cl | 40.3 | 1890 | 23.1 | 30 | 5250
Cc1cccc(C)c1OCC(=O)N[C@@H](Cc1ccccc1)[C@H](OC(=O)CCC(=O)NCc1cccnc1)C(=O)N1CSC(C)(C)[C@H]1C(=O)NC(C)(C)C.Cl | 35.4 | 1370 | 26.4 | 30 | 6000
Cc1cccc(C)c1OCC(=O)N[C@@H](Cc1ccccc1)[C@H](OC(=O)CCC(=O)NCCN1CCCCC1)C(=O)N1CSC(C)(C)[C@H]1C(=O)NC(C)(C)C.Cl | 3.6 |  |  |  | 
Cc1cccc(C)c1OCC(=O)N[C@@H](Cc1ccccc1)[C@H](OC(=O)CCCC(=O)NCCN1CCOCC1)C(=O)N1CSC(C)(C)[C@H]1C(=O)NC(C)(C)C.Cl | 2060 | 480 | 5.4 | 30 | 1230
Cc1cccc(C)c1OCC(=O)N[C@@H](Cc1ccccc1)[C@H](OC(=O)CCC(=O)NCCN1CCCC1)C(=O)N1CSC(C)(C)[C@H]1C(=O)NC(C)(C)C.Cl | 7.9 | 840 | 16.1 | 15 | 3650
Cc1cccc(C)c1OCC(=O)N[C@@H](Cc1ccccc1)[C@H](OC(=O)CCC(=O)NCc1ccncc1)C(=O)N1CSC(C)(C)[C@H]1C(=O)NC(C)(C)C.Cl | 34.9 | 1620 | 29 | 30 | 6570
